Measured values published in ChEMBL document CHEMBL3286275, “Identification of 1-{2-[4-chloro-1'-(2,2-dimethylpropyl)-7-hydroxy-1,2-dihydrospiro[indole-3,4'-piperidine]-1-yl]phenyl}-3-{5-chloro-[1,3]thiazolo[5,4-b]pyridin-2-yl}urea, a potent, efficacious and orally bioavailable P2Y(1) antagonist as an antiplatelet agent” (Bioorg Med Chem Lett, 2014).

How the values were obtained:
Rattus norvegicus [1] = assay: Toxicity in rat assessed as prolongation of mesentric bleeding time at 10 mg/kg, po relative to control; format: organism-based; set-up: dose 10 mg/kg, route oral; conditions: in vivo
Procedure, shortened: (§1)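 Pentobarbital-anesthetized rats dosed by oral gavage 1 h before bleeding-time induction. Vehicle was 1 ml/kg of 10% N,N-dimethylacetamide/90% dextrose 5% water, and compound was given at 0.3, 1, 3 and 10 mg/kg. Cuticle and mesenteric bleeding times were measured and expressed as fold prolongation relative to vehicle. Group sizes were indicated per group.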

Rattus norvegicus [2] = assay: Toxicity in rat assessed as prolongation of cuticle bleeding time at 10 mg/kg, po relative to control; format: organism-based; set-up: dose 10 mg/kg, route oral; conditions: in vivo; procedure, shortened: as §1
Rattus norvegicus [3] = assay: Antithrombotic activity in pentobarbital anesthetized rat assessed as reduction in FeCl2-induced thrombus weight at 10 mg/kg, po administered 1 hr prior to FeCl2 challenge; format: functional; set-up: scale not given: the % may be the effect or the level left
Procedure, shortened: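 Pentobarbital-anesthetized rats; vehicle (1 ml/kg of 10% N,N-dimethylacetamide/90% dextrose 5% water) or 0.3, 1, 3, 10 mg/kg by oral gavage 1 h before FeCl2-induced carotid thrombosis or cuticle/mesenteric bleeding time. End points were thrombus weight and blood flow. Blood was drawn at the end of the thrombosis protocol for ex vivo aggregation. ID50 values derived; SEM reported.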

P2Y purinoceptor 1 = P2Y purinoceptor 1 (Homo sapiens, UniProt P47900); assay: Antagonist activity at P2Y1 receptor in human platelets by FLIPR assay in presence of 2-methylthio-ADP
Chain of P2Y purinoceptor 1 (P47900 whole entry): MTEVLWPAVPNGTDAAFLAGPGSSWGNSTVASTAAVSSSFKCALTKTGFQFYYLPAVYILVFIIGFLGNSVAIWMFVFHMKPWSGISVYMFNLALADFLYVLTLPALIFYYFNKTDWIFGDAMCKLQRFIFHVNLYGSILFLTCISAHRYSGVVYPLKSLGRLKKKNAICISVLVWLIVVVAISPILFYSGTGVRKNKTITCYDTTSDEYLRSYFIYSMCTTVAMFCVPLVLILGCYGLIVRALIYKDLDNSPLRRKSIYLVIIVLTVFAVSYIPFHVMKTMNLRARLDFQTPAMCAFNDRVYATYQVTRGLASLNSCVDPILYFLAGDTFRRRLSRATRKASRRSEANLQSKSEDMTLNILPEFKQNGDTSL
Procedure, shortened: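 Washed human platelets with endogenous P2Y1; calcium signalling read by FLIPR with reduced protein (~0.1% BSA); agonist 2-methylthio-ADP at 1 µM; IC50 given as mean ± SD.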

Rattus norvegicus [4] = assay: Antithrombotic activity in po dosed pentobarbital anesthetized rat assessed as reduction in FeCl2-induced thrombus weight administered 1 hr prior to FeCl2 challenge
Liver microsome [5] = assay: Metabolic stability in rat liver microsomes assessed as compound remaining; format: ADME
Procedure, shortened: (§2)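 Liver microsome stability: percent of compound remaining after incubation with […] (3 µM microsomes in some cases).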

Liver microsome [6] = assay: Metabolic stability in human liver microsomes assessed as compound remaining; format: ADME; procedure, shortened: as §2
Platelet = assay: Inhibition of ADP-induced platelet aggregation in platelet-rich human plasma; format: functional
Procedure, shortened: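 Human platelet-rich plasma; aggregation triggered by 10 µM ADP; IC50 determined.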

Compound: COC(=O)[C@H](c1ccccc1Cl)N1CCc2sccc2C1 [CLOPIDOGREL]
- fold change (FC) (Rattus norvegicus [1]): 8.2
- fold change (FC) (Rattus norvegicus [2]): 6.2
- Activity (Rattus norvegicus [3]): 67%

Compound: CC(C)(C)CN1CCC2(CC1)CN(c1ccccc1NC(=O)Nc1ccc(OC(F)(F)F)cc1)c1ccc(O)cc12
- IC50 (P2Y purinoceptor 1): > 150 nM

Compound: CC(C)(C)CN1CCC2(CC1)CN(c1ccccc1NC(=O)Nc1ccc(OC(F)(F)F)cc1)c1ccccc12
- IC50 (Rattus norvegicus [4]): 470 nM

Compound: CC(C)(C)CN1CCC2(CC1)CN(c1ccccc1NC(=O)Nc1csc(Cl)n1)c1c(O)ccc(Cl)c12
- Stability (Liver microsome [5]): 66%
- Stability (Liver microsome [6]): 87%
- IC50 (Platelet): 170 nM
- IC50 (P2Y purinoceptor 1): 0.03 nM
